PPC-1+TRAIL kill – compounds killing PPC-1 cancer cells with TRAIL present, primary screen, TRAIL potentiator project, ATPLite luminescence, uHTS. PPC-1 cells + TRAIL, ATPLite viability luminescence. cell killing (% activity), % at 4 µM or 5 µM. 0.41% of 220,000 active. AID 1443, 2008;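 active = cell killing above 50% in the first pass at 4 µM, then a duplicate retest at 5 µM averaging 50% or more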;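 note: plate controls were cells with TRAIL plus DMSO for no effect and medium-only wells lacking cells for full effect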
FLuc act counter – FLuc activators, initial screening, artefact control for FLuc-dependent activation tests, biochemical, ATPlite luminescence; activation factor at 10 µM; ATPlite luciferase biochemical, 10 min; 0 = ATP-free wells, 1 = DMSO control; 200,000 tested, under 10 active;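 active = luciferase activation factor, scaled between plate controls, of at least 2 with compound at 10 µM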
Target sequence (P08659 whole entry, looked up): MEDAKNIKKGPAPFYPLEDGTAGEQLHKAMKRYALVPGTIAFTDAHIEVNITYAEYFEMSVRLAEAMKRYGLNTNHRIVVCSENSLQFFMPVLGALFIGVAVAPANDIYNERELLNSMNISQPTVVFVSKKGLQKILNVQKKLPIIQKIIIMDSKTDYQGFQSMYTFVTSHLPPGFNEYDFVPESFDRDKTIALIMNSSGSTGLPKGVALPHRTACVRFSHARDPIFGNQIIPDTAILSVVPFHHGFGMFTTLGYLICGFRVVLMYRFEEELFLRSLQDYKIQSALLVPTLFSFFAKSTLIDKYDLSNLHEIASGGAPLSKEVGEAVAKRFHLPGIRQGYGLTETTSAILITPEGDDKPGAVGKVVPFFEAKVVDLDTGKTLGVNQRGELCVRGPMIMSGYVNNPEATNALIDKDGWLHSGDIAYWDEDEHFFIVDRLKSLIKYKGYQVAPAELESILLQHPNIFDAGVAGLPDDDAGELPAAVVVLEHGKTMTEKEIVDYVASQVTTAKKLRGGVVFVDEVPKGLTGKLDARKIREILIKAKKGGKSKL
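test system = cell-free luciferase reagent | medium = PBS as buffer for the ATP substrate | dosing = test compounds dosed from 2 mM stocks in 100% DMSO | incubation = 10 min at ambient temperature | detection = luminescence measurement of luciferase light output | benchmarks = low control with PBS replacing ATP, high control enzyme plus ATP without compound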
HSP90 refold inh – HSP90 inhibitors, primary screen, cell lysate, luminescence; Heat shock protein HSP 90 (rabbit reticulocyte lysate; luciferase refolding); Rabbit reticulocyte lysate, luciferase refolding luminescence, 3 h; inhibition, % at 5.6 µM; 0.91% of 290,000 active;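 active = inhibition above the screen-wide mean plus 3 SD, computed separately per campaign, cut at about 16% in these data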;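 note: 0% = DMSO wells and 100% = 60 µM geldanamycin wells; inhibitors lower the luminescence because luciferase stays unfolded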
C8 TRAIL sens – viability loss with TRAIL in NB7+C8 cells, primary screen, TRAIL sensitizer project, cell-based, ATPlite luminescence; inhibition (viability loss, TRAIL sensitization), % at 10 µM; 1% of 360,000 active;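 active = compounds causing at least 50% loss of cell viability in the single-dose screen, relative to plate controls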
STAT3 inh – IL-6 driven STAT3 reporter inhibitors, primary screen, U3A cells, luciferase, luminescence, MLSCN library; 0.89% of 190,000 active; inhibition, % at 5.5 µM; AID 862, 2007; IL-6 STAT3-luciferase reporter; host cell line lacks STAT1;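 active = inhibition above the mean inhibition across all screened compounds plus 3 SD, cut at about 44% in these data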;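 note: 0% = DMSO only wells and 100% = 100 µM nifuroxazide control wells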
FLuc inh counter – firefly luciferase enzyme inhibitors, primary screen, artefact control for luciferase-based inhibitor screens, biochemical, luminescence, ATPLite | Luciferin 4-monooxygenase (Photinus pyralis), P08659 | 10 min | inhibition, % at 10 µM | 1.5% of 200,000 active;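 active = inhibition above about 50% when tested at 10 µM, limit read from the data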
HSP90 inh confirm – HSP90 inhibitors, confirmation, cell lysate, luminescence. inhibition, % at 5.9 µM. 64% of 2,300 active. rabbit reticulocyte lysate, luciferase refolding luminescence, 3 h. shares compounds with HSP90 refold inh. AID 1846, 2009; in the data active = inhibition above about 18%;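 note: 0% = vehicle wells and 100% = reference inhibitor wells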
FLuc counter – firefly luciferase inhibitors, HSP90 counter-screen, confirmation, artefact control for HSP90 inhibitor project, biochemical, luminescence, triplicate. shares compounds with HSP90 refold inh. purified native firefly luciferase. inhibition, % at 5.9 µM. 48% of 2,300 active;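 active = inhibition above the mean inhibition of all tested sample wells plus 3 SD, cut at about 10% in these data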;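 note: 0% = DMSO with luciferase and 100% = wells lacking luciferase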
* = called active by the depositor. In the library only some 2.2% were active in any assay of this set; here they are far more common.

COc1ccc2c(C(=O)CCl)c[nH]c2c1 was read as PPC-1+TRAIL kill 23, HSP90 refold inh 0 and C8 TRAIL sens 12.
Oc1ccccc1C1NN=C(c2ccccc2)S1 (configuration not stated) was read as HSP90 refold inh 24*, C8 TRAIL sens 70*, HSP90 inh confirm 33* and FLuc counter 18*.
COc1cccc(/C=C2\Oc3ccc(O)cc3C2=O)c1O was read as HSP90 refold inh 17*, C8 TRAIL sens 65*, HSP90 inh confirm 33* and FLuc counter 34*.
`Cc1cc(C(=O)Nc2ccccn2)cs1` gave PPC-1+TRAIL kill 29, FLuc act counter 0.4, HSP90 refold inh 25*, C8 TRAIL sens 15, STAT3 inh 34, FLuc inh counter 57*, HSP90 inh confirm 16* and FLuc counter 4.
COCCCN=C1NN=C(c2cc(C)n(-c3ccccc3F)c2C)CS1 was read as PPC-1+TRAIL kill 41, FLuc act counter 0.2, HSP90 refold inh 18*, C8 TRAIL sens 53*, STAT3 inh 52*, FLuc inh counter 84*, HSP90 inh confirm 70* and FLuc counter 64*.
`COCCSc1ccccc1C(=O)NCc1ccco1` gave PPC-1+TRAIL kill 14, FLuc act counter 1, HSP90 refold inh 4, C8 TRAIL sens 8, STAT3 inh 7 and FLuc inh counter 2.
`CN1C(=O)S/C(=C/c2ccc(OCc3cccc(C(=O)O)c3)cc2)C1=O` gave HSP90 refold inh 46*, C8 TRAIL sens 14, HSP90 inh confirm 50* and FLuc counter -3.
Screening Cc1ccccc1S(=O)(=O)Cc1ccc(C(=O)NC2CC2)o1 returned HSP90 refold inh 2 and C8 TRAIL sens -4.
Screening Cc1ccc2c(c1)COc1c3ccc(C(=O)O)cc3nn1-2 returned HSP90 refold inh 96*, C8 TRAIL sens 34, HSP90 inh confirm 94* and FLuc counter 79*.
OC1(c2ccccc2)CN(c2ccccc2)C2=[N+]1CCS2 (configuration not stated) was read as PPC-1+TRAIL kill -8, FLuc act counter 1, HSP90 refold inh 3, C8 TRAIL sens -5, STAT3 inh -7 and FLuc inh counter -4.
`COc1cc(/C=N/N2CCN(Cc3ccccc3)CC2)cc(OC)c1OC(C)=O` gave HSP90 refold inh 0 and C8 TRAIL sens -6.
`CN(C)c1ccc(/C=N/NC(=O)c2ccccn2)cc1` gave PPC-1+TRAIL kill 28, HSP90 refold inh 24*, C8 TRAIL sens 66*, HSP90 inh confirm 62* and FLuc counter 47*.
For Cc1nc(NC(=O)/C=C/c2ccccc2)sc1C(=O)Nc1ccccc1Cl the results were PPC-1+TRAIL kill -3, FLuc act counter 1.1, HSP90 refold inh 27*, C8 TRAIL sens -3, STAT3 inh 8, FLuc inh counter -7, HSP90 inh confirm 54* and FLuc counter -19.
Screening O=C(/C=C/c1ccccc1[N+](=O)[O-])Nc1cccc(S(=O)(=O)NC2=NCCCCC2)c1 returned C8 TRAIL sens -24.
